In paper PMC11349029 (Science translational medicine, 2016):
Residues, ends and D or L forms follow the SMILES beside them. No end group written: not given here. *: point of attachment. Cbz = O=C(OCc1ccccc1)*

Columns and labels:
AR55Q (polyQ-AR) [1] = assay: Western blotting of upper AR isoform in HEK293T cells; assay type: cell-based, human; conditions: for accumulation of the upper AR isoform (p21Cip1 experiments) / effect on upper AR isoform upon overexpression of wtCDK2: HEK293T AR55Q; for accumulation of the upper AR isoform (p21Cip1 experiments): 5 or 100 nM OA, 10 μM forskolin, 100 nM PACAP, 24 hours; for effect on upper AR isoform upon overexpression of wtCDK2: 10 μM forskolin or 100 nM PACAP; for mobility of S96A and S96D phosphomutants: HEK293T, AR55Q-S96A, AR55Q-S96D, 100 nM PACAP (5 hours), SDS-PAGE, n = 4
[2] = test system: animal models of AD, PD and HD; conditions: cited from earlier work
healthy male subjects = conditions: cited from earlier work
AC/PKA pathway = conditions: cited from earlier work
p21^Cip1 = assay: p21Cip1 expression in cells; assay type: cell-based; conditions: fig. S13, A to D
cAMP = cAMP levels in vivo; design: species or system mouse; conditions: fig. S21; intranasal
[3] = cited from earlier work
[4] = test system: AR55Q phosphorylated at Ser^96; assay: Western blotting of Ser96-phosphorylated AR in HEK293T cells; assay type: cell-based, human; conditions: 10 μM forskolin or 100 nM PACAP, 5 hours, n = 5 to 10
Procedure, shortened: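 HEK293T cells expressing AR55Q or AR55Q-S96A were treated with 10 μM forskolin or 100 nM PACAP for 5 hours. Lysates were run on 7% SDS-PAGE and blotted to nitrocellulose. Blots were probed with antibodies to Ser96-phosphorylated and total AR and detected by chemiluminescence or infrared imaging. n = 9 to 10 and 5 independent experiments.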

SBMA MN-1 cells [5] = assay: Caspase 3 assay in MN-1 cells; assay type: cell-based, mouse; conditions: SBMA MN-1 cells (AR65Q), 48 hours
[6] = cited from earlier work; remark: listed apart in the source
[7] = test system: cAMP (EPAC biosensor), SBMA MN-1 cells; assay: BRET cAMP biosensor assay in MN-1 cells; assay type: cell-based, mouse; conditions: SBMA MN-1 cells (AR65Q); different concentrations of PACAP, 20 min; n = 4
Procedure, shortened: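 MN-1 cells were transfected with an EPAC cAMP BRET biosensor (Renilla luciferase N-terminal, YFP C-terminal) 24 h after seeding. After another 24 h they were replated at 80,000 cells/well in phenol red–free MEM with 2% FBS, 10 mM Hepes and 2 mM glutamine, with or without 10 nM DHT for 24 h. Wells were read in PBS (Ca/Mg, 0.003% ascorbic acid) with 5 μM coelenterazine h for about 20 min after agonist; cAMP binding lowers the signal.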

AR112Q (polyQ-AR) = assay: PolyQ-AR aggregation in PC12 cells; assay type: cell-based, rat PC12 cells; conditions: doxycycline 10 μg/ml, 10 nM DHT, 10 μM forskolin, 24 hours, n = 3
SBMA MN-1 cells [8] = assay: Trypan blue assay in MN-1 cells; assay type: cell-based, mouse; conditions: MN-1 cells expressing AR100Q, 100 nM PACAP, 96 hours, n = 8
Procedure, shortened: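 MN-1 cells stably expressing AR100Q were grown in DMEM with 10% FBS, 2 mM L-glutamine and gentamicin 0.05 mg/ml at 37°C, 5% CO2. Cells were given DHT plus vehicle or 100 nM PACAP for 96 hours.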

CDK2/p21^Cip1 = assay: Binding of CDK2 to p21Cip1 in SBMA cells; assay type: cell-based; conditions: fig. S13E
polyQ-AR [9] = assay: PolyQ-AR aggregation in HEK293T cells; assay type: cell-based, human; conditions: high–molecular weight species in stacking gel, SDS-PAGE; fig. S18
AR = conditions: cited from earlier work
AR55Q (polyQ-AR) [10] = assay: PolyQ-AR accumulation and turnover in HEK293T cells; assay type: cell-based, human
Procedure, shortened: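 AR55Q was expressed in HEK293T cells (DMEM, 10% heat-inactivated FBS, 2 mM L-glutamine, 37°C, 5% CO2) by polyethylenimine transfection the day after plating. For turnover, cells got cycloheximide 10 μg/ml plus 10 μM forskolin; separately, empty vector or wtPKA plus 10 μM MG132 for 5 h. AR was immunoblotted after 7% SDS-PAGE against a β-tubulin loading control.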

AR100Q (polyQ-AR) [11] = assay: Western blotting of upper AR isoform in MN-1 cells; assay type: cell-based, mouse motor neuron–derived MN-1 cells; conditions: 10 μM forskolin (5 hours); n = 3
AR100Q (polyQ-AR) [12] = assay: Western blotting of upper AR isoform in primary cortical neurons; assay type: cell-based, rat primary cortical neurons; conditions: 10 μM forskolin (5 hours); n = 4
Procedure, shortened: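 Cortical neurons came from embryonic day 18 Sprague-Dawley rats, dissociated with papain/DNase/cysteine and plated at 40,000 cells/cm² on poly-L-lysine in Neurobasal/B-27/GlutaMAX. At 6–7 DIV they were transduced with lentivirus (MOI 10) expressing AR24Q or AR100Q plus EGFP. Neurons were treated with 10 μM forskolin for 5 h, and AR upper and lower isoforms were immunoblotted with loading controls; n = 4.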

polyQ-AR [13] = assay: Atomic force microscopy of polyQ-AR oligomers; assay type: cell-based; conditions: Sf9 insect cells; 10 nM DHT and 10 μM forskolin, 24 hours; n = 15 to 25
PAC1 receptor = conditions: cited from earlier work

CC[C@H](CO)Nc1nc(NCc2ccccc2)c2ncn(C(C)C)c2n1 [Roscovitine, roscovitine]
accumulation of the upper isoform of polyQ-AR, phosphatase/kinase inhibitors (AR55Q (polyQ-AR) [1]; HEK293T expressing AR55Q, fig. S5, S6): specifically decreased the accumulation

PACAP38: main PACAP peptide in mammals (137061-48-4, Calbiochem)
neuroprotective effects [2]: strong neuroprotective effects | tolerability, intranasal administration (healthy male subjects): well tolerated | stimulation of cAMP production (AC/PKA pathway; general statement in discussion, no reference given): stimulate cAMP production

pituitary adenylyl cyclase activating polypeptide [PACAP]
expression of p21Cip1 (p21^Cip1): induced the expression | cAMP production in vivo, PACAP (cAMP): induces cAMP production in vivo | penetration into target tissues [3]: scarce penetration into target tissues | activation of AC (AC/PKA pathway): potent activator | amount of polyQ-AR phosphorylated at Ser96 [4]: significantly reduced | caspase 3 activity, PACAP (SBMA MN-1 cells [5]; 100 nM PACAP, n = 3, through activation of PKA): significantly reduced | degradation in the blood [6]: rapidly degraded in the blood | metabolic stability [6]: poor metabolic stability | dose dependence of cAMP release [7]: dose-dependent | polyQ-AR aggregation, PC12 cells (AR112Q (polyQ-AR)): reduced | cell death (SBMA MN-1 cells [8]): significantly reduced | binding of CDK2 to p21Cip1 (CDK2/p21^Cip1): increased the binding | polyQ-AR aggregation, HEK293T cells (polyQ-AR [9]): reduced | accumulation of the upper AR isoform (p21Cip1 experiments) (AR55Q (polyQ-AR) [1]; n = 3): decreased accumulation | effect on upper AR isoform upon overexpression of wtCDK2 (AR55Q (polyQ-AR) [1]; 5 hours, n = 3): blocked | reduction of the accumulation of the upper isoform of polyQ-AR (AR55Q (polyQ-AR) [1]; HEK293T expressing AR55Q, 10 nM DHT and 100 nM PACAP, 5 hours, n = 9): 35% | mobility of S96A and S96D phosphomutants (AR55Q (polyQ-AR) [1]): not affected

C[C@]12CCC(=O)C[C@@H]1CC[C@@H]1[C@@H]2CC[C@]2(C)[C@@H](O)CC[C@@H]12 [DHT, dihydrotestosterone]
AR stabilization (AR): stabilizes | accumulation of the upper AR isoform, increase (AR55Q (polyQ-AR) [1]): about 1.2 fold

CC(C)C[C@@H](C=O)NC(=O)[C@H](CC(C)C)NC(=O)[C@H](CC(C)C)NC(=O)OCc1ccccc1 [MG132] (Cbz-Leu-Leu-Leu-aldehyde)
effect of PKA and OA on polyQ-AR (AR55Q (polyQ-AR) [10]; HEK293T AR55Q, 10 μM MG132 (5 hours), n = 3): abolished

vasoactive intestinal peptide (HSDAVFTDNYTRLRKQMAVKKYLNSILN; ends and bridges not checked; UniProt P01282 125-152, looked up) [VIP]
activation of AC (AC/PKA pathway): reduced ability to activate AC | accumulation of the upper isoform of polyQ-AR, VIP (AR55Q (polyQ-AR) [1]; fig. S3): does not modify

C=C1[C@@H](O)[C@@H]2O[C@]3(CC[C@H](/C=C/[C@@H](C)[C@@H]4CC(C)=C[C@@]5(O[C@H](C[C@@](C)(O)C(=O)O)CC[C@H]5O)O4)O3)CC[C@H]2O[C@@H]1[C@@H](O)C[C@H](C)[C@H]1O[C@@]2(CCCCO2)CC[C@H]1C [Okadaic acid]
expression of p21Cip1 (p21^Cip1): induced the expression | binding of CDK2 to p21Cip1 (CDK2/p21^Cip1): increased the binding | accumulation of the upper AR isoform (p21Cip1 experiments) (AR55Q (polyQ-AR) [1]; n = 3): decreased accumulation

C=C[C@@]1(C)CC(=O)[C@]2(O)[C@@]3(C)[C@@H](O)CCC(C)(C)[C@@H]3[C@H](O)[C@H](OC(C)=O)[C@@]2(C)O1 [forskolin]
expression of p21Cip1 (p21^Cip1): induced the expression | reduction of polyQ-AR accumulation (AR55Q (polyQ-AR) [10]; HEK293T AR55Q, 10 μM forskolin, cycloheximide 10 μg/ml, n = 5): 80% | AR transcript levels (AR55Q (polyQ-AR) [10]; fig. S19C): without altering | amount of polyQ-AR phosphorylated at Ser96 [4]: significantly reduced | caspase 3 activity, forskolin (SBMA MN-1 cells [5]; 10 μM forskolin, n = 6 to 9): significant decrease | upper-isoform accumulation of polyQ-AR, MN-1 cells (AR100Q (polyQ-AR) [11]): decreased | polyQ-AR aggregation, PC12 cells (AR112Q (polyQ-AR)): reduced | upper-isoform accumulation of polyQ-AR, primary rat cortical neurons (AR100Q (polyQ-AR) [12]): decreased | binding of CDK2 to p21Cip1 (CDK2/p21^Cip1): increased the binding | polyQ-AR aggregation, HEK293T cells (polyQ-AR [9]): reduced | accumulation of the upper AR isoform (p21Cip1 experiments) (AR55Q (polyQ-AR) [1]; n = 3): decreased accumulation | effect on upper AR isoform upon overexpression of wtCDK2 (AR55Q (polyQ-AR) [1]; 5 hours, n = 3): blocked | accumulation of the upper isoform of polyQ-AR (AR55Q (polyQ-AR) [1]; HEK293T expressing AR55Q, 10 nM DHT and 10 μM forskolin, 5 hours, n = 3): decreased the accumulation | mobility of S96A and S96D phosphomutants (AR55Q (polyQ-AR) [1]): not affected | shift from annular to fibrillar oligomers caused by polyQ expansion (polyQ-AR [13]): reversed

acetyl–[Ala^15, Ala^20]PACAP1–38–propylamide [Peptide 6]
PAC1 receptor agonism (PAC1 receptor): superagonist
